We go through 24 molecules from ChEMBL document CHEMBL1143480, “Bicyclic heteroarylpiperazines as selective brain penetrant 5-HT6 receptor antagonists” (Bioorg Med Chem Lett, 2005).

Experiment [1] addresses T1, 5-hydroxytryptamine receptor 6 (Homo sapiens, UniProt P50406). The experiment in a line: Displacement of [3H]LSD from human 5-hydroxytryptamine 6 receptor expressed in HeLa cells. It counts as cell-based. The gist of the method: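 Human cloned 5-HT6 receptor expressed in HeLa cells. Binding measured by [3H]LSD displacement and reported as pKi. Each value is the mean of at least three experiments, each within 0.3 of the mean.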
In general terms: Displacement assays read how much labelled ligand stays bound in the presence of the test substance.

Experiment [2] has as its target 5-hydroxytryptamine receptor 6 (Rattus norvegicus) (UniProt P31388). The experiment in a line: (§1) In vivo binding assay against rat 5-hydroxytryptamine 6 receptor using [125I]-SB-258,585. It counts as functional, organism-based. Put shortly:
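Ex vivo assay. Rats were given vehicle or antagonist orally with a 4 h pretreatment, then killed. Striatum was removed and homogenised, and a binding assay with a selective 5-HT6 radioligand was run on the tissue. Potency is expressed as oral ED50 (mg/kg).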

Experiment [3] addresses T1, 5-hydroxytryptamine receptor 6. The experiment in a line: Binding affinity against 5-hydroxytryptamine 6 receptor of human caudate.
Experiment [4] deals with 5-hydroxytryptamine receptor 6 (Rattus norvegicus, UniProt P31388). The experiment in a line: Binding affinity against 5-hydroxytryptamine 6 receptor of rat striatum. It counts as tissue-based.
Chain of 5-hydroxytryptamine receptor 6 (Rattus norvegicus, UniProt P31388) (P31388 whole entry): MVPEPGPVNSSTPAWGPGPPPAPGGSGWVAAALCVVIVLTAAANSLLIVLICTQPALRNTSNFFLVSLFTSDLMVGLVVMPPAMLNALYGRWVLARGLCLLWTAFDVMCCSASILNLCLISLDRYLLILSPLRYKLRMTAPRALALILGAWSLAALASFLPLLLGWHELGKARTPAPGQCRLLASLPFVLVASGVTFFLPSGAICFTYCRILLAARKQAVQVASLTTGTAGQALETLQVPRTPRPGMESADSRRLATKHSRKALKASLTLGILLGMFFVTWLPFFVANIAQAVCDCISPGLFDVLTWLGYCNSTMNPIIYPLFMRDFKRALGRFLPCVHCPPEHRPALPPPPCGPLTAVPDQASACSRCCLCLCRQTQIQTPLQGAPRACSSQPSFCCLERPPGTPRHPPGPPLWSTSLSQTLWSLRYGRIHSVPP
For experiment [5], the target named is T1, 5-hydroxytryptamine receptor 6. As to conditions: HeLa.
Experiment [6] addresses 5-hydroxytryptamine receptor 6 (Rattus norvegicus) (UniProt P31388). The description is as §1. It counts as organism-based. Put shortly: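 Ex vivo assay: rats were dosed orally with vehicle or antagonist and killed after a 4 h pretreatment. Striatum was removed and homogenised, and a binding assay with the selective 5-HT6 radioligand was run on the tissue. ED50 was expressed as mg/kg po.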

Chain of 5-hydroxytryptamine receptor 6 (Rattus norvegicus) (P31388 whole entry): as above
T1 sequence (P50406 whole entry): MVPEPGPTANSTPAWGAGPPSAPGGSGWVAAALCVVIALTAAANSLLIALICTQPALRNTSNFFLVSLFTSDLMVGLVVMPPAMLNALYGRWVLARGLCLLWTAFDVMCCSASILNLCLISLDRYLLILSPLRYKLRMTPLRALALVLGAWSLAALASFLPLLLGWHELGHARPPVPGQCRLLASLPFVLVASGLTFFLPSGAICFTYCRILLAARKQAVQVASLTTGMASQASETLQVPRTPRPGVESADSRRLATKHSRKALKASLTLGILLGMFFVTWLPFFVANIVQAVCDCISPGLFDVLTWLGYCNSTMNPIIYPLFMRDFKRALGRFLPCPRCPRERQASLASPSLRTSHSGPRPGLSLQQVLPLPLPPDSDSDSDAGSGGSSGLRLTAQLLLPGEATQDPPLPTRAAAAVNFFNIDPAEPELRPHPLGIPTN

Usually Ki stands for the equilibrium dissociation constant of an inhibitor or competing ligand from its target. Lower therefore signals higher affinity. Turning to `O=S(=O)(c1ccc(Cl)cc1)n1ccc2c(N3CCNCC3)cccc21`, in experiment [1], the Ki was 2 nM. Same read-out and setting: the result for `Cc1c(S(=O)(=O)n2ccc3c(N4CCNCC4)cccc32)sc2ccc(Cl)cc12` reads 3.16 nM. The same measure, in the same setting: the result for `O=S(=O)(c1cccc(Cl)c1)n1ccc2c(N3CCNCC3)ccc(Cl)c21` reads 0.316 nM. By ED50 is commonly meant the dose at which the effect has come halfway, by size or by number of responders. A lower ED50 goes with an effect at a small dose. In the case of `Cn1cc(S(=O)(=O)c2cccc(Cl)c2)c2cccc(N3CCNCC3)c21`, the Ki in experiment [1] is 2.51 nM. For the same molecule, the ED50 in experiment [2] came out at 5 mg/kg. Regarding `O=S(=O)(c1ccccn1)n1ccc2c(N3CCNCC3)c(Cl)ccc21`, the affinity in experiment [1] corresponds to a Ki of 0.501 nM. On the same count and under the same terms, next, `O=S(=O)(c1ccccn1)n1ccc2c(N3CCNCC3)cccc21`: 1 nM; `O=S(=O)(c1ccccc1Cl)n1ccc2c(N3CCNCC3)cccc21`: 0.398 nM. Take `O=S(=O)(c1cccc2ccccc12)n1ccc2c(N3CCNCC3)c(Cl)ccc21`: the Ki in experiment [1] was 7.94 nM.

For `O=S(=O)(c1cccc(Cl)c1)c1c[nH]c2c(N3CCNCC3)cccc12`, the Ki in experiment [1] is 0.316 nM. Still for that read-out and setting: next, `O=S(=O)(c1ccc2ccccc2c1)n1ccc2c(N3CCNCC3)c(Cl)ccc21`: 25.1 nM; `Cc1cn(S(=O)(=O)c2cccc(Cl)c2)c2cccc(N3CCNCC3)c12`: 0.631 nM; `O=S(=O)(c1ccccc1Cl)n1ccc2c(N3CCNCC3)c(Cl)ccc21`: 1 nM.

In experiment [1], `O=S(=O)(c1cccc(Cl)c1)n1ccc2c(N3CCNCC3)cccc21` had a Ki of 0.251 nM. The same measure, in the same setting: next, `O=S(=O)(c1ccccc1)c1coc2c(N3CCNCC3)cccc12`: 1.26 nM; `N#Cc1ccc2c(ccn2S(=O)(=O)c2cccc(Cl)c2)c1N1CCNCC1`: 5.01 nM. Molecule `Cc1cc2c(N3CCNCC3)cccc2n1S(=O)(=O)c1cccc(Cl)c1` showed a Ki in experiment [1] of 0.398 nM. For `O=S(=O)(c1ccc(Cl)cc1)n1ccc2c(N3CCNCC3)c(Cl)ccc21`, in experiment [1], affinity was put at a Ki of 6.31 nM. In experiment [1], `O=S(=O)(c1ccccc1)c1csc2c(N3CCNCC3)cccc12` showed an inhibition constant Ki of 0.501 nM. Broadly, the pKb is the negative decadic logarithm of the Kb, by convention in mol/L. Lower therefore signals a high Kb. As for `O=S(=O)(c1cccc(Cl)c1)n1ccc2c(N3CCNCC3)c(Cl)ccc21`, the Ki is 7.94 nM in experiment [3], 2.51 nM in experiment [1] and 12.6 nM in experiment [4]. This molecule also displayed a negative-log Kb (pKb) in experiment [5] of 7.2. Also, the 50% effect level in experiment [2] (ED50) was put at a dose of 3 mg/kg.

In experiment [1], `O=S(=O)(c1ccccc1)c1c[nH]c2c(N3CCNCC3)nccc12` had a Ki of 25.1 nM.

For `COc1ccc(NS(=O)(=O)c2sc3ccc(Cl)cc3c2C)cc1N1CCNCC1`, in experiment [6], the 50% effect level (ED50) was put at a dose of 11 mg/kg. In experiment [1], `O=S(=O)(c1ccccc1)n1ccc2c(N3CCNCC3)c(Cl)ccc21` gave a Ki of 1.58 nM. The same measure, in the same setting: the result for `O=S(=O)(c1ccccc1)c1c[nH]c2c(N3CCNCC3)ccnc12` reads 7.94 nM. On the same count and under the same terms, next, `O=S(=O)(c1cccc(Cl)c1)n1cc(Cl)c2c(N3CCNCC3)cccc21`: 0.316 nM.
